Experimental findings from ChEMBL document CHEMBL3351917, “Structure-activity relationship study of 4EGI-1, small molecule eIF4E/eIF4G protein-protein interaction inhibitors” (Eur J Med Chem, 2014) are described below.

Where “and” joins values, the source holds several entries; their conditions need not be identical. Equal entries are not always repeated. Calls of active or inactive are those of the source. The calls are words filed in the database; no cut-off is given here.

In general, Kd refers to the constant that tells how readily two partners part at equilibrium.

Test system in the first data set: not listed separately
The data set can be described thus: Retention time of the compound in 50 to 100% ACN/Water/0.1%TFA by RP-HPLC analysis. It counts as physicochemical. The following applies: buffer. Put shortly:
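RP-HPLC run with a 50 to 100% ACN/water/0.1% TFA gradient over 25 min; retention times and isomer ratios taken from the reaction mixture.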
`O=C(O)/C(Cc1ccc(C(=O)O)cc1)=N\Nc1nc(-c2ccc(Cl)c(Cl)c2)cs1` gave a Retention_time of 8.13 min.

On to `O=C(O)/C(Cc1ccccc1[N+](=O)[O-])=N/Nc1nc(-c2ccc(C3CCCCC3)cc2)cs1`, for which the Retention_time turned out to be 12.013 min.

Take `O=C(O)/C(Cc1ccccc1[N+](=O)[O-])=N/Nc1nc(-c2ccc3ccccc3c2)cs1`: the Retention_time stood at 7.27 min.

Regarding `O=C(O)/C(Cc1ccc(F)cc1)=N\Nc1nc(-c2ccc(Cl)c(Cl)c2)cs1`, the Retention_time is listed as 7.92 min.

`O=C(O)/C(Cc1ccc(Cl)c([N+](=O)[O-])c1)=N\Nc1nc(-c2ccc(Cl)c(Cl)c2)cs1` yielded a Retention_time of 9.449 min.

In the case of `Nc1ccc(C/C(=N/Nc2nc(-c3ccc(Cl)c(Cl)c3)cs2)C(=O)O)cc1[N+](=O)[O-]`, the Retention_time is reported as 15.08 min.

In the case of `O=C(O)/C(Cc1ccccc1)=N\Nc1nc(-c2ccc(Cl)c(Cl)c2)cs1`, the Retention_time was 10.56 min.

`O=C(O)/C(Cc1ccccc1[N+](=O)[O-])=N/Nc1nc(-c2ccc(N3CCOCC3)cc2)cs1` displayed a Retention_time of 15.082 min.

Compound `O=C(O)/C(Cc1ccccc1)=N/Nc1nc(-c2ccc(Cl)c(Cl)c2)cs1` returned a Retention_time of 8.7 min.

`O=C(O)/C(Cc1ccc(O)c([N+](=O)[O-])c1)=N/Nc1nc(-c2ccc(Cl)c(Cl)c2)cs1` had a Retention_time of 7.82 min.

With `O=C(O)/C(Cc1ccc(Cl)cc1)=N\Nc1nc(-c2ccc(Cl)c(Cl)c2)cs1`, the Retention_time was found to be 10.09 min.

Turning to `O=C(O)/C(Cc1ccccc1[N+](=O)[O-])=N\Nc1nc(-c2ccc(C3CCCCC3)cc2)cs1`, the Retention_time was 11.636 min.

Regarding `O=C(O)/C(Cc1ccc(C(F)(F)F)cc1)=N\Nc1nc(-c2ccc(Cl)c(Cl)c2)cs1`, the Retention_time was determined as 10.53 min.

`COc1ccc(C/C(=N/Nc2nc(-c3ccc(Cl)c(Cl)c3)cs2)C(=O)O)cc1[N+](=O)[O-]` gave a Retention_time of 10.68 min.

Consider `O=C(O)/C(Cc1ccccc1[N+](=O)[O-])=N\Nc1nc(-c2ccc(-c3ccccc3)cc2)cs1`, for which the Retention_time is recorded as 7.23 min.

Compound `COc1ccc(C/C(=N\Nc2nc(-c3ccc(Cl)c(Cl)c3)cs2)C(=O)O)cc1[N+](=O)[O-]` came in with a Retention_time of 8.007 min.

On to `O=C(O)/C(Cc1ccc([N+](=O)[O-])cc1)=N/Nc1nc(-c2ccc(Cl)c(Cl)c2)cs1`, for which the Retention_time is reported as 8.16 min.

`O=C(O)/C(Cc1ccc(O)cc1)=N/Nc1nc(-c2ccc(Cl)c(Cl)c2)cs1`: the Retention_time is reported as 14.28 min.

Turning to `O=C(O)/C(Cc1ccccc1[N+](=O)[O-])=N\Nc1nc(-c2ccc(Cl)c(Cl)c2)cs1`, the Retention_time is given as 13.69 min.

For the compound `O=C(O)/C(Cc1ccc(O)cc1)=N\Nc1nc(-c2ccc(Cl)c(Cl)c2)cs1`, the Retention_time came to 14.28 min.

`O=C(O)/C(Cc1ccc(F)c([N+](=O)[O-])c1)=N\Nc1nc(-c2ccc(Cl)c(Cl)c2)cs1` displayed a Retention_time of 8.4 min.

In turn, `O=C(O)/C(Cc1ccc(Cl)c([N+](=O)[O-])c1)=N/Nc1nc(-c2ccc(Cl)c(Cl)c2)cs1` registered a Retention_time of 9.437 min.

As to `O=C(O)/C(Cc1ccc(F)cc1)=N/Nc1nc(-c2ccc(Cl)c(Cl)c2)cs1`, the Retention_time stood at 7.47 min.

For `O=C(O)/C(Cc1ccc(C(F)(F)F)cc1)=N/Nc1nc(-c2ccc(Cl)c(Cl)c2)cs1`, the Retention_time is on record as 10.59 min.

`O=C(O)/C(Cc1cccc([N+](=O)[O-])c1)=N/Nc1nc(-c2ccc(Cl)c(Cl)c2)cs1` returned a Retention_time of 7.19 min.

In turn, `O=C(O)/C(Cc1ccc([N+](=O)[O-])cc1)=N\Nc1nc(-c2ccc(Cl)c(Cl)c2)cs1` returned a Retention_time of 8.01 min.

For the compound `O=C(O)/C(Cc1ccccc1[N+](=O)[O-])=N\Nc1nc(-c2ccc3ccccc3c2)cs1`, the Retention_time came out at 5.899 min.

Consider `O=C(O)/C(Cc1ccc(F)c([N+](=O)[O-])c1)=N/Nc1nc(-c2ccc(Cl)c(Cl)c2)cs1`, for which the Retention_time worked out at 15.54 min.

`O=C(O)/C(Cc1cccc([N+](=O)[O-])c1)=N\Nc1nc(-c2ccc(Cl)c(Cl)c2)cs1` returned a Retention_time of 8.36 min.

Take `O=C(O)/C(Cc1ccc(O)c([N+](=O)[O-])c1)=N\Nc1nc(-c2ccc(Cl)c(Cl)c2)cs1`: the Retention_time was determined as 7.82 min.

`O=C(O)/C(Cc1ccccc1[N+](=O)[O-])=N\Nc1nc(-c2ccc(N3CCOCC3)cc2)cs1` had a Retention_time of 12.32 min.

Take `O=C(O)/C(Cc1ccccc1[N+](=O)[O-])=N/Nc1nc(-c2ccc(Cl)c(Cl)c2)cs1`: the Retention_time is 8.68 min.

Consider `O=C(O)/C(Cc1ccc(C(=O)O)cc1)=N/Nc1nc(-c2ccc(Cl)c(Cl)c2)cs1`, for which the Retention_time was 5.62 min.

Test system in another data set: not listed separately
The experiment in a line: Retention time of the compound in 30 to 100% ACN/Water/0.1%TFA by RP-HPLC analysis. It counts as physicochemical. The following applies: buffer. Put shortly: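 Reverse-phase HPLC, 30 to 100% ACN/water/0.1% TFA gradient in 25 min; retention times and E/Z ratios determined on the reaction mixture.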
As to `O=C(O)/C(Cc1ccccc1[N+](=O)[O-])=N/Nc1nc(-c2ccc3ccccc3c2)cs1`, the Retention_time is on record as 11.72 min.

For the compound `O=C(O)/C(Cc1ccccc1[N+](=O)[O-])=N\Nc1nc(-c2ccc(N3CCCC3)cc2)cs1` (mixture of isomers), the Retention_time was 8.828 min.

Turning to `Nc1ccc(C/C(=N/Nc2nc(-c3ccc(Cl)c(Cl)c3)cs2)C(=O)O)cc1[N+](=O)[O-]`, the Retention_time worked out at 15.09 min.

Turning to `O=C(O)/C(Cc1ccc(C(=O)O)cc1[N+](=O)[O-])=N/Nc1nc(-c2ccc(Cl)c(Cl)c2)cs1`, the Retention_time turned out to be 11.814 min.

`O=C(O)/C(Cc1ccc(C(=O)O)cc1[N+](=O)[O-])=N\Nc1nc(-c2ccc(Cl)c(Cl)c2)cs1` gave a Retention time of 12.5 min.

In the case of `[N-]=[N+]=Nc1ccc(-c2csc(N/N=C(\Cc3ccccc3[N+](=O)[O-])C(=O)O)n2)cc1`, the Retention_time is on record as 11.722 min.

The compound `O=C(O)/C(Cc1ccc(Br)cc1[N+](=O)[O-])=N/Nc1nc(-c2ccc(Cl)c(Cl)c2)cs1` showed a Retention_time of 15.542 min.

As to `[N-]=[N+]=Nc1ccc(-c2csc(N/N=C(/Cc3ccccc3[N+](=O)[O-])C(=O)O)n2)cc1`, the Retention_time came to 13.435 min.

On to `O=C(O)/C(Cc1ccccc1[N+](=O)[O-])=N/Nc1nc(-c2ccc(Br)cc2)cs1`, for which the Retention_time was found to be 10 min.

Regarding `Nc1ccc(C/C(=N\Nc2nc(-c3ccc(Cl)c(Cl)c3)cs2)C(=O)O)cc1[N+](=O)[O-]`, the Retention_time was found to be 12.3 min.

Take `Nc1ccc(C/C(=N/Nc2nc(-c3ccc(Cl)c(Cl)c3)cs2)C(=O)O)cc1`: the Retention_time was 5.328 min.

`O=C(O)/C(Cc1ccccc1[N+](=O)[O-])=N\Nc1nc(-c2ccc(Br)cc2)cs1` registered a Retention_time of 12.48 min.

Test system in another data set: not listed separately
The experiment in a line: Retention time of the compound in 0 to 100% ACN/Water/0.1%TFA by RP-HPLC analysis. The data set is classed as physicochemical. The following applies: buffer. Put shortly:
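Reverse-phase HPLC, linear gradient 0 to 100% ACN/water/0.1% TFA over 25 min; isomer retention times and ratios measured in the reaction mixture.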
Regarding `O=C(O)/C(Cc1ccccc1[N+](=O)[O-])=N/Nc1nc(-c2ccccc2)cs1`, the Retention_time is 15.8 min.

Consider `O=C(O)/C(Cc1ccccc1[N+](=O)[O-])=N\Nc1nc(-c2ccccc2)cs1`, for which the Retention_time is recorded as 16.98 min.

In turn, `O=C(O)/C(Cc1ccc(O)cc1)=N/Nc1nc(-c2ccc(Cl)c(Cl)c2)cs1` registered a Retention_time of 16.63 min.

Regarding `O=C(O)/C(Cc1ccc(O)cc1)=N\Nc1nc(-c2ccc(Cl)c(Cl)c2)cs1`, the Retention_time came to 18.74 min.

The next data set deals with T1, Eukaryotic translation initiation factor 4E (Homo sapiens, UniProt P06730). The data set can be described thus: Binding affinity to human full length recombinant GST-tagged eIF4E expressed in Escherichia coli BL21(DE3) by intrinsic tryptophan fluorescence quenching method.
T1 sequence (P06730 whole entry): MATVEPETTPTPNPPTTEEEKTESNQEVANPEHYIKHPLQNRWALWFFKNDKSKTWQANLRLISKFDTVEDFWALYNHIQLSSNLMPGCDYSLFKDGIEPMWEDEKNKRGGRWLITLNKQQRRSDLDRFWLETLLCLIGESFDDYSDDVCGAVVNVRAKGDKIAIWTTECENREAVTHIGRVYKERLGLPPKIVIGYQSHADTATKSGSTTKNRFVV
Settings: not given
For the compound `O=C(O)/C(Cc1ccccc1[N+](=O)[O-])=N\Nc1nc(-c2ccc(O)cc2)cs1`, the Kd worked out at 36.6 µM.

Take `Nc1ccc(C/C(=N/Nc2nc(-c3ccc(Cl)c(Cl)c3)cs2)C(=O)O)cc1[N+](=O)[O-]`: the Kd is 5.01 µM.

The target in a further data set is T1, Eukaryotic translation initiation factor 4E. The data set can be described thus: Inhibition of eIF4E/eIF4G interaction in human CRL2813 cells assessed as increase in eIF4E/BP1 complex at 30 uM after 6 hrs by Western blotting analysis relative to control. It counts as cell-based.
Settings: not given
In short, it runs like this:
(§1)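 CRL-2813 melanoma cells incubated 6 h with 30 µM compound or DMSO vehicle, harvested, lysed by freeze-thaw; lysate bound to m7GTP-Sepharose 1 h at 4°C, beads washed, eluted with free m7GTP; retentate resolved by SDS-PAGE and immunoblotted for eIF4E, eIF4G (monoclonal) and 4E-BP1 (polyclonal). Blots quantified; mean of three independent pull-downs, error ±S.E.M.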
On the technique in general: Immunoblotting shows a protein as a band on a membrane.
For `Nc1ccc(C/C(=N/Nc2nc(-c3ccc(Cl)c(Cl)c3)cs2)C(=O)O)cc1[N+](=O)[O-]`, the inhibition result was “Active”.

The next data set has the same target. The data set can be described thus: Inhibition of eIF4E/eIF4G interaction in human CRL2813 cells assessed as reduction of eIF4E/eIF4G complex at 30 uM after 6 hrs by Western blotting analysis relative to control. The data set is classed as cell-based.
Settings: not given
In short, it runs like this:
as §1
Take `Nc1ccc(C/C(=N/Nc2nc(-c3ccc(Cl)c(Cl)c3)cs2)C(=O)O)cc1[N+](=O)[O-]`: the inhibition result is “Active”.

Test system in another data set: not listed separately
The data set can be described thus: Retention time of the compound in 0 to 70% ACN/Water/0.1%TFA by RP-HPLC analysis. It counts as physicochemical. The following applies: buffer.
In turn, `O=C(O)/C(Cc1ccccc1[N+](=O)[O-])=N\Nc1nc(-c2ccc(O)cc2)cs1` came in with a Retention_time of 16.47 min.

Take `Nc1ccc(-c2csc(N/N=C(/Cc3ccccc3[N+](=O)[O-])C(=O)O)n2)cc1`: the Retention_time worked out at 12.98 min.

As for `O=C(O)/C(Cc1ccccc1[N+](=O)[O-])=N\Nc1nc(-c2ccc(C(=O)O)cc2)cs1`, the Retention_time is reported as 16.77 min.

Take `O=C(O)/C(Cc1ccccc1[N+](=O)[O-])=N/Nc1nc(-c2ccc(C(=O)O)cc2)cs1`: the Retention_time is given as 14.54 min.

As to `O=C(O)/C(Cc1ccccc1[N+](=O)[O-])=N/Nc1nc(-c2ccccc2)cs1`, the Retention_time is 15.796 min and 16.484 min.

With `O=C(O)/C(Cc1ccccc1[N+](=O)[O-])=N/Nc1nc(-c2ccc(O)cc2)cs1`, the Retention_time is listed as 16.48 min.

Take `O=C(O)/C(Cc1ccccc1[N+](=O)[O-])=N\Nc1nc(-c2ccccc2)cs1`: the Retention_time was 12.958 min.

Compound `Nc1ccc(-c2csc(N/N=C(\Cc3ccccc3[N+](=O)[O-])C(=O)O)n2)cc1` registered a Retention_time of 11.06 min.
